Assay results reported in ChEMBL document CHEMBL3856208, “Lupane and 18α-oleanane derivatives substituted in the position 2, their cytotoxicity and influence on cancer cells” (Eur J Med Chem, 2016).

Assays:
CCRF-CEM [1] = assay: Mitotic arrest in human CCRF-CEM cells assessed as phosphorylation of histone-3 at Ser10 at 23 uM after 24 hrs by flow cytometric method (reference value: 1.66%)
[2] = Cytotoxicity against human K562 cells after 72 hrs by MTS assay; type: functional, cell-based; conditions: K562, 72 h
Method in brief: (§1)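 Cells seeded at 25000–35000 cells/mL, compounds from DMSO dosed at time zero as four-fold dilutions. Exposure 72 h at 37 °C, 5% CO2, with MTS added for 1–4 h and OD read at 490 nm. Survival expressed as % of mean control OD, with IC50 from dose-response curves. Run as technical duplicates in at least three biological replicates.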

[3] = Cell cycle arrest in human CCRF-CEM cells assessed as accumulation at G0/G1 phase at 4.6 uM after 24 hrs by propidium iodide staining-based flow cytometric method (reference value: 36.41%); type: functional
CCRF-CEM [4] = assay: Mitotic arrest in human CCRF-CEM cells assessed as phosphorylation of histone-3 at Ser10 at 4.6 uM after 24 hrs by flow cytometric method (reference value: 1.66%); type: functional
[5] = Therapeutic index, ratio of IC50 for human BJ cells to IC50 for human CCRF-CEM cells; type: cell-based; conditions: BJ cells versus CCRF-CEM cells, read-out: Ratio IC50
[6] = Cytotoxicity against human BJ cells after 72 hrs by MTS assay; type: toxicity, cell-based
Method in brief: as §1

[7] = Cytotoxicity against human HCT116 cells after 72 hrs by MTS assay; type: functional, cell-based; conditions: HCT-116, 72 h
Method in brief: as §1

[8] = Cytotoxicity against human U2OS cells after 72 hrs by MTS assay; type: functional, cell-based
Method in brief: as §1

CCRF-CEM [9] = assay: Inhibition of DNA synthesis in human CCRF-CEM cells assessed as decrease in BrdU incorporation by measuring synthesized DNA levels at 23 uM after 24 hrs by propidium iodide staining-based flow cytometric method (reference value: 56.37%); type: functional; parameters: scale not given: the % may be the effect or the level left
Method in brief: (§2)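 CCRF-CEM cells were cultured and treated as for cell cycle analysis, then pulse-labeled with 10 µM BrDU for 30 min before harvest. Cells were ethanol-fixed, DNA-denatured in 2 M HCl for 30 min at room temperature, and neutralized with 0.1 M borax. Staining used anti-BrDU, then anti-mouse-FITC, then PI (0.1 mg/mL) with RNase A (0.5 mg/mL) for 1 h. Read-out was 488 nm flow cytometry.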

[10] = Cytotoxicity against human K562-TAX cells after 72 hrs by MTS assay; type: functional, cell-based
Method in brief: as §1

[11] = Cell cycle arrest in human CCRF-CEM cells assessed as accumulation at S phase at 23 uM after 24 hrs by propidium iodide staining-based flow cytometric method (reference value: 50.33%); type: functional
CCRF-CEM [12] = assay: Inhibition of RNA synthesis in human CCRF-CEM cells assessed as decrease in BrU incorporation by measuring synthesized RNA levels at 4.6 uM after 24 hrs by propidium iodide staining-based flow cytometric method (reference value: 43.37%); type: functional; parameters: scale not given: the % may be the effect or the level left
[13] = Cytotoxicity against human MRC5 cells after 72 hrs by MTS assay; type: toxicity, cell-based
Method in brief: as §1

[14] = Cytotoxicity against human A549 cells after 72 hrs by MTS assay; type: functional, cell-based; conditions: A549, 72 h
Method in brief: as §1

[15] = Cell cycle arrest in human CCRF-CEM cells assessed as accumulation at S phase at 4.6 uM after 24 hrs by propidium iodide staining-based flow cytometric method (reference value: 50.33%); type: functional
[16] = Cytotoxicity against human CEM/DNR cells after 72 hrs by MTS assay; type: functional, cell-based
Method in brief: as §1

[17] = Cytotoxicity against p53 deficient human HCT116 cells after 72 hrs by MTS assay; type: functional, cell-based; conditions: HCT-116, 72 h
Method in brief: as §1

[18] = Cell cycle arrest in human CCRF-CEM cells assessed as accumulation at G2/M phase at 23 uM after 24 hrs by propidium iodide staining-based flow cytometric method (reference value: 13.28%); type: functional
CCRF-CEM [19] = assay: Inhibition of DNA synthesis in human CCRF-CEM cells assessed as decrease in BrdU incorporation by measuring synthesized DNA levels at 4.6 uM after 24 hrs by propidium iodide staining-based flow cytometric method (reference value: 56.37%); type: functional; parameters: scale not given: the % may be the effect or the level left
Method in brief: as §2

CCRF-CEM [20] = assay: Inhibition of RNA synthesis in human CCRF-CEM cells assessed as decrease in BrU incorporation by measuring synthesized RNA levels at 23 uM after 24 hrs by propidium iodide staining-based flow cytometric method (reference value: 43.37%); type: functional; parameters: scale not given: the % may be the effect or the level left
[21] = Cell cycle arrest in human CCRF-CEM cells assessed as accumulation at G0/G1 phase at 23 uM after 24 hrs by propidium iodide staining-based flow cytometric method (reference value: 36.41%); type: functional
[22] = Cell cycle arrest in human CCRF-CEM cells assessed as accumulation at sub G1 phase at 23 uM after 24 hrs by propidium iodide staining-based flow cytometric method (reference value: 1.8%); type: functional
[23] = Cell cycle arrest in human CCRF-CEM cells assessed as accumulation at G2/M phase at 4.6 uM after 24 hrs by propidium iodide staining-based flow cytometric method (reference value: 13.28%); type: functional
[24] = Therapeutic index, ratio of IC50 for human MRC5 cells to IC50 for human CCRF-CEM cells; type: cell-based; conditions: MRC5 cells versus CCRF-CEM cells, read-out: Ratio IC50
[25] = Cell cycle arrest in human CCRF-CEM cells assessed as accumulation at sub G1 phase at 4.6 uM after 24 hrs by propidium iodide staining-based flow cytometric method (reference value: 1.8%); type: functional
[26] = Cytotoxicity against human CCRF-CEM cells after 72 hrs by MTS assay; type: functional, cell-based
Method in brief: as §1

SMILES	IC50 [2] [µM]	selectivity ratio [5]	IC50 at 72 h [6] [µM]	IC50 [7] [µM]	IC50 [8] [µM]	IC50 [10] [µM]	IC50 at 72 h [13] [µM]	IC50 [14] [µM]	IC50 [16] [µM]	IC50 [17] [µM]	selectivity ratio [24]	IC50 [26] [µM]	other results
CC1(C)CC[C@]23CC[C@]4(C)[C@H](CC[C@@H]5[C@@]6(C)CC(N)[C@H](O)C(C)(C)[C@@H]6CC[C@]54C)[C@H]2[C@H]1OC3 (stereo partly drawn)	4.5	1.4	7.1	4.9	6.2	3.9	6.3	6.2	5.9	4.8	1.4	4.6 to 5	Activity (CCRF-CEM [1]): 0.49%; Activity [3]: 40.7%; Activity (CCRF-CEM [4]): 1.44%; Activity (CCRF-CEM [9]): 1.88%; Activity [11]: 54.9%; Activity (CCRF-CEM [12]): 42.98%; Activity [15]: 47.8%; Activity [18]: 16.2%; Activity (CCRF-CEM [19]): 53.53%; Activity (CCRF-CEM [20]): 2.23%; Activity [21]: 28.9%; Activity [22]: 7.1%; Activity [23]: 11.5%; Activity [25]: 2.79%
COC(=O)[C@]12CC[C@@H](C(C)C)[C@@H]1[C@H]1CC[C@@H]3[C@@]4(C)CC(S)C(=O)C(C)(C)[C@@H]4CC[C@@]3(C)[C@]1(C)CC2 (stereo partly drawn)	> 50	> 1.1	> 50	> 50	> 50	> 50	> 50	> 50	> 50	> 50	> 1.1	40 to 45.3	–
